The record followed here is ChEMBL document CHEMBL1126553, “Antioxidant and neutrophil-inhibiting properties of new 2-O-methyl-6-(alkylthio)ascorbic acid derivatives” (J Med Chem, 1993).

Structures are written as SMILES. Activity calls are given as the source filed them. No cut-off for these calls is given here.

For series [1], the species on record is Homo sapiens. Put plainly: Inhibitory effect on superoxide anion formation of fMLP-stimulated neutrophils at 1 uM by cytochrome c assay; Did not inhibit or weakly inhibited. It counts as functional.
A short description of series [2]: Dissociation constant in aqueous solution. In kind it is physicochemical.
The species named for series [3] is Homo sapiens. As to the kind of experiment: Tested for inhibition of fMLP induced secretion of lysozyme from human neutrophil cells; Did not influence or inactive. In kind it is functional, cell-based.
Series [4] is filed under the species Homo sapiens. As to the kind of experiment: Inhibitory effect on superoxide anion formation of fMLP-stimulated neutrophils at 1 uM by cytochrome c assay. In kind it is functional.
The species named for series [5] is Rattus norvegicus. As to the kind of experiment: Tested for inhibition of lipid peroxidation in rat liver microsomes. It counts as functional. A digest of the protocol: (§1)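 Wistar rat liver microsomes (1 mg/mL) in 50 mM potassium phosphate, pH 7.2, with 50 μM ADP and 5 μM […]. Compound or DMSO was preincubated at 25 °C (5 min per methods; legend says 3 min). Peroxidation was started with 1 mM NADPH. After 15 min, malondialdehyde was measured by thiobarbituric acid at 532 nm. Mean ± SEM, n = 3.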
On the technique in general: Liver microsomes are vesicles of endoplasmic reticulum, rich in cytochrome P450 enzymes.

For series [6], the species on record is Homo sapiens. Put plainly: Maximum Inhibition of fMLP-stimulated superoxide production in a cell density of 5 x 10 e 6 cells/mL. It counts as functional.
The species named for series [7] is Homo sapiens. As to the kind of experiment: Inhibition of fMLP-induced oxidative burst in a cell density of 2 x 10 e 6 cells/mL. In kind it is functional, cell-based.
The species entered for series [8] is Homo sapiens. As to the kind of experiment: Inhibition of fMLP-induced oxidative burst in a cell density of 5 x 10 e 5 cells/mL. In kind it is functional, cell-based.
The species named for series [9] is Homo sapiens. Put plainly: Inhibition of fMLP-stimulated superoxide production in a cell density of 5 x 10 e 6 cells/mL. It counts as functional, cell-based.
Series [10] is filed under the species Homo sapiens. As to the kind of experiment: Inhibition of fMLP-induced secretion of beta-glucurodinase (azurophilic granules). In kind it is functional. A digest of the protocol:
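Neutrophils at 5 × 10⁶/mL were primed with 5 μg/mL cytochalasin B (4 min, 37 °C), given compound in 0.1% DMSO for 3 min, then 100 nM fMLP for 15 min. Stopped on ice and pelleted. Supernatant β-glucuronidase was assayed with 4-methylumbelliferyl-β-D-glucuronide, pH 4.0, 15 min at 37 °C; fluorescence ex 365/em 460 nm. n = 3.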

Series [11] in a line: Dissociation constant in aqueous system. In kind it is physicochemical.
The species named for series [12] is Homo sapiens. As to the kind of experiment: Inhibition of fMLP-induced secretion of lysozyme (azurophilic and specific granules). It counts as functional.
The species named for series [13] is Homo sapiens. Put plainly: Maximum inhibition of MLP-induced oxidative burst in a cell density of 2 x 10 e 6 cells/mL. It counts as functional.
Series [14] is filed under the species Rattus norvegicus. Put plainly: Inhibition of Fe(2+)/ADP-induced lipid peroxidation of rat liver microsomes. It counts as functional. A digest of the protocol: as §1

Consider `CCCCCCCCSCC(O)C1OC(O)=C(OC)C1=O` (stereo not drawn), for which the inhibition – broadly, the drop in the measured response relative to a control, in per cent – in the series filed under Homo sapiens [1] is recorded as “Did not inhibit or weakly inhibited”.
Turning to `CCCCCCCCCCCCCCCCSCC(O)C1OC(=O)C(O)=C1OC` (stereo not drawn), in series [2], the pKa (in general, the pH at which an ionisable group is half protonated) came out at 7.7. In addition, the inhibition result in the series filed under Homo sapiens [3] was “inactive”.
The compound `CCCCCCCCCCCCCCCCCCSCC(O)C1OC(O)=C(OC)C1=O` (stereo not drawn) had an inhibition at 1 µM in the series listed under Homo sapiens [4] of 40%.
Take `CCCCCCCCCCCCSCC(O)C1OC(O)=C(OC)C1=O` (stereo not drawn): the inhibition entry in the series filed under Homo sapiens [1] was “Did not inhibit or weakly inhibited”. The midpoint of inhibition in the series filed under Rattus norvegicus [5], the IC50, lay at 2.5 µM.
Consider `CCCCCCCCCCCCCCCCSCC(O)C1OC(O)=C(OC)C1=O` (stereo not drawn), for which the figures for the Max inhibition concentration in the series filed under Homo sapiens [6] and in the series listed under Homo sapiens [13] were 10 µM and 5 µM, respectively. Also, the IC50 (in general, the concentration needed to halve the response being measured) in the series filed under Homo sapiens [7] worked out at 1.25 µM; in the series listed under Homo sapiens [8], 0.6 µM; in the series filed under Homo sapiens [9], 3.7 µM; in the series filed under Homo sapiens [10], 7 µM; in the series filed under Homo sapiens [12] it was 2.5 µM; in the series listed under Rattus norvegicus [14], 2 µM. The inhibition at 1 µM in the series filed under Homo sapiens [4] was determined as 80%. For the same compound, the pKa in series [11] was 3.32.
Take `COC1=C(O)OC(C(O)CSc2ccccc2)C1=O` (stereo not drawn): the inhibition entry in the series listed under Homo sapiens [1] was “Did not inhibit or weakly inhibited”.
For the compound `CCCCCCCCCCCCCCCCSCC(O)C1OC(=O)C(OC)=C1OC` (stereo not drawn), the inhibition entry in the series listed under Homo sapiens [1] is on record as “Did not inhibit or weakly inhibited”.
